In general, viability refers to a read-out of living cells in per cent, often relative to untreated cells. As a reminder, the inhibition is the change of the read-out against control, counted positive when it falls.

Each structure is given as a SMILES string. The source made the active and inactive calls. Unless noted, no stated cut-off is given here; in the data, active means inhibition above about 30%; inactive means the rest.

The source of these data is PubChem BioAssay.

Experiment [1] is described as follows: reduced viability of SK-BR-3 breast cancer cells – cell-based, 24 h, human, pilot screen (AID 572;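 active means viability at or below 10% of carrier control in both of two separate runs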;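 further: compound exposure lasted between 18 and 24 h rather than exactly 24 h; 100% = carrier-treated control wells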). To be noted: SK-BR-3 viability, CellTiter-Glo luminescence, at 10 µM, stronger effect = lower value. In general terms: In ATP-based viability assays light output follows the ATP content of the culture.
A short description of experiment [2]: HUVEC growth inhibition – cell-based, human, primary screen (AID 575;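 active means viability at or below 30% in both replicate assays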;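 further: 100% = median of untreated cell wells with 0.1% DMSO on each plate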). The following applies: HUVEC proliferation, CellTiter-Glo luminescence, 72 h; at 10 µM; stronger effect = lower value. An outline of the steps:
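Material: primary human umbilical vein endothelial cells / Schedule: 72 h exposure, 37 °C, 5% CO2, 30 min RT equilibration / Signal: ATP-based CellTiter-Glo luminescent read / Read-out basis: percent of median DMSO-control luminescence / Control set: 32 DMSO-only cell-control wells (high), 32 MePR drug-control wells (low) per plate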

Experiment [3] is described as follows: H69AR cell proliferation blockers – human, duplicate replicates, primary screen (AID 580;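 active means viability at or under a set limit in both replicates, limit being median viability minus 3 SD, cut at about 48% in these data, passing the limit was not always enough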;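 further: 100% = mean luminescence of untreated wells and 0% = no signal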). To be noted: H69AR lung tumor cells viability, ATP luminescence, 72 h; at 10 µM; stronger effect = lower value.
Experiment [4] in a line: MRP1 drug-resistance reversers in H69AR cells – cell-based, doxorubicin co-treatment, pilot screen (AID 601;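 active means viability loss from added drug above about 55%, and viability with drug at most 40%, in both replicates, limit read from the data, passing the limit was not always enough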). The following applies: CellTiter-Glo, 72 h, at 10 µM; for differential viability (reversal): stronger effect = higher value.
The nature of experiment [5]: yeast transport mutant growth inhibition pilot in 384-well plates, post-Golgi transport modulator project (AID 636; in the data active means inhibition above about 31%). To be noted: absorbance 615 nm, about 18 h, stronger effect = higher value.
Experiment [6] is described as follows: growth suppression of yeast trafficking mutant, preliminary HTS, modulators of trafficking downstream of Golgi apparatus project, 1536-format plate, OD 615 nm (AID 637). To be noted: yeast transport mutant growth, absorbance 615 nm, 18 h; stronger effect = higher value.
[7] abbreviates: H69AR cells + 2 uM doxorubicin, measured here: viability with 2 uM doxorubicin, stronger effect = lower value.
Setting [8] is: H69AR cells, compound alone cytotoxicity.

Take `CS(=O)(=O)NCC(c1cccnc1)N1CCN(c2ccc(F)cc2)CC1` (centres undefined): the viability in experiment [1] was 107% (inactive); in experiment [2] it was 113% (inactive); in experiment [3], 92.2% (inactive); in experiment [4] (setting [7]) it was 91.3%; in experiment [4] (setting [8]) it was 92.2%. Also, the differential viability (reversal) in experiment [4] (H69AR cells + 2 uM doxorubicin) is 0.865% (inactive). For the same compound, the inhibition in experiment [5] was -1.89% (inactive); in experiment [6], -3.45% (inactive).

As to `COc1ccc(C(=O)NCCC(C)C)cc1S(=O)(=O)N1CCOCC1`, the viability is 98% (inactive) in experiment [1]; 98.8% (inactive) in experiment [2]; 102% (inactive) in experiment [3]; 94.2% in experiment [4] (setting [7]); 102% in experiment [4] (setting [8]). Also, the differential viability (reversal) in experiment [4] (H69AR cells + 2 uM doxorubicin) is 7.34% (inactive). Moreover, the inhibition in experiment [5] is -9.86% (inactive); in experiment [6] it was 2.73% (inactive).

On to `O=C(NC1CCS(=O)(=O)C1)OC1CCCCC1` (centres undefined), for which the viability in experiment [1] was 75% (inactive); in experiment [2], 111% (inactive); in experiment [3], 93.4% (inactive); in experiment [4] (setting [7]), 104%; in experiment [4] (setting [8]), 93.4%. Besides, in experiment [4] (H69AR cells + 2 uM doxorubicin), the differential viability (reversal) is -10.9% (inactive). Moreover, the inhibition is -0.82% (inactive) in experiment [5] and 1.82% (inactive) in experiment [6].

Consider `CCCCOc1ccccc1C1C(C(N)=O)=C(C)Nc2nnnn21` (centres undefined), for which the viability was 110% (inactive) in experiment [1]; 98.3% (inactive) in experiment [2]; 93.3% (inactive) in experiment [3]; 86.6% in experiment [4] (setting [7]); 93.3% in experiment [4] (setting [8]). For the same compound, the differential viability (reversal) in experiment [4] (H69AR cells + 2 uM doxorubicin) is 6.69% (inactive). In addition, the inhibition in experiment [5] was -3.9% (inactive); in experiment [6] it was 0.82% (inactive).

Take `CC1=C(C(=O)N2CCOCC2)C(c2ccsc2)C2=C(CCCC2=O)N1` (centres undefined): the viability was 96% (inactive) in experiment [1]; 107% (inactive) in experiment [2]; 90.4% (inactive) in experiment [3]; 90.5% in experiment [4] (setting [7]); 90.4% in experiment [4] (setting [8]). Besides, the differential viability (reversal) in experiment [4] (H69AR cells + 2 uM doxorubicin) was -0.065% (inactive). The inhibition in experiment [5] was -2.47% (inactive); in experiment [6], 7.74% (inactive).

As for `Cc1cc(S(=O)(=O)N(Cc2ccccc2)Cc2ccc(N(C)C)cc2)ccc1-n1cnnn1`, the viability in experiment [1] is 81% (inactive); in experiment [2] it was 84.3% (inactive); in experiment [3] it was 84% (inactive); in experiment [4] (setting [7]), 87.6%; in experiment [4] (setting [8]), 84%. Also, the differential viability (reversal) in experiment [4] (H69AR cells + 2 uM doxorubicin) was -3.54% (inactive). Also, the inhibition in experiment [5] is -8.24% (inactive); in experiment [6], -2.36% (inactive).

As for `O=C(OC1CCc2ccccc2C1=O)c1ccccc1O` (centres undefined), the viability is 71% (inactive) in experiment [1]; 106% (inactive) in experiment [2]; 78.6% (inactive) in experiment [3]; 91.8% in experiment [4] (setting [7]); 78.6% in experiment [4] (setting [8]). In addition, the differential viability (reversal) in experiment [4] (H69AR cells + 2 uM doxorubicin) was -13.2% (inactive). The inhibition is -1.33% (inactive) in experiment [5] and -1.27% (inactive) in experiment [6].

Turning to `CC(=O)c1cccc(NC(=O)NCc2ccco2)c1`, the viability in experiment [1] was 93% (inactive); in experiment [2] it was 93.9% (inactive); in experiment [3] it was 85.7% (inactive); in experiment [4] (setting [7]), 86.2%; in experiment [4] (setting [8]), 85.7%. Besides, the differential viability (reversal) in experiment [4] (H69AR cells + 2 uM doxorubicin) was -0.48% (inactive). The inhibition in experiment [5] was -4.79% (inactive); in experiment [6], 2.36% (inactive).

For `COc1ccc(C2/C(=C(/O)c3ccc(OC(C)C)cc3)C(=O)C(=O)N2CCCN2CCOCC2)cc1` (centres undefined), the viability in experiment [1] is 112% (inactive); in experiment [2], 97.7% (inactive); in experiment [3], 92.4% (inactive); in experiment [4] (setting [7]) it was 105%; in experiment [4] (setting [8]), 92.4%. For the same compound, the differential viability (reversal) in experiment [4] (H69AR cells + 2 uM doxorubicin) is -12.4% (inactive). Besides, the figures for the inhibition in experiment [5] and in experiment [6] were -5.21% (inactive) and -1.09% (inactive), respectively.

On to `O=C(NCCCN1CCCC1=O)c1ccc2c(=O)n(Cc3ccco3)c(=S)[nH]c2c1`, for which the viability in experiment [1] is 97% (inactive); in experiment [2] it was 105% (inactive); in experiment [3], 99.6% (inactive); in experiment [4] (setting [7]), 91.7%; in experiment [4] (setting [8]), 99.6%. Moreover, in experiment [4] (H69AR cells + 2 uM doxorubicin), the differential viability (reversal) was 7.89% (inactive). The inhibition in experiment [5] is 1.95% (inactive); in experiment [6], 10.5% (inactive).

With `CCCCCc1nnc(NC(=O)Cc2cccs2)s1`, the viability in experiment [1] is 74% (inactive); in experiment [2], 110% (inactive); in experiment [3], 102% (inactive); in experiment [4] (setting [7]), 90.8%; in experiment [4] (setting [8]), 102%. Moreover, in experiment [4] (H69AR cells + 2 uM doxorubicin), the differential viability (reversal) was 10.7% (inactive). Also, the inhibition in experiment [5] was -6.71% (inactive); in experiment [6] it was 3.64% (inactive).

`CC(NC(=O)NC12CC3CC(CC(C3)C1)C2)C1CCCO1` (centres undefined): the viability in experiment [1] was 80% (inactive); in experiment [2] it was 103% (inactive); in experiment [3] it was 103% (inactive); in experiment [4] (setting [7]), 93.4%; in experiment [4] (setting [8]), 103%. Further, the differential viability (reversal) in experiment [4] (H69AR cells + 2 uM doxorubicin) is 10.1% (inactive). Further, the inhibition in experiment [5] is -3.7% (inactive); in experiment [6] it was 1.27% (inactive).

As to `O=C1C(CCS(=O)c2ccccc2)C(=O)N(c2ccccc2)N1c1ccccc1` (centres undefined), the viability in experiment [1] is 112% (inactive); in experiment [2], 84.5% (inactive); in experiment [3], 96.6% (inactive); in experiment [4] (setting [7]), 88.7%; in experiment [4] (setting [8]), 96.6%. Further, in experiment [4] (H69AR cells + 2 uM doxorubicin), the differential viability (reversal) is 7.85% (inactive). Moreover, the inhibition is 0.65% (inactive) in experiment [5] and 10.7% (inactive) in experiment [6].

As to `COC(=O)C1=C(C)Nc2ncnn2C1c1ccco1` (centres undefined), the viability was 80% (inactive) in experiment [1]; 91.8% (inactive) in experiment [2]; 85.9% (inactive) in experiment [3]; 81.2% in experiment [4] (setting [7]); 85.9% in experiment [4] (setting [8]). In addition, in experiment [4] (H69AR cells + 2 uM doxorubicin), the differential viability (reversal) was 4.73% (inactive). Further, the inhibition in experiment [5] is -8.49% (inactive); in experiment [6] it was 4.91% (inactive).

As to `COC(=O)C1C2C=CC3(CN(CC4CCCO4)C(=O)C13)O2` (centres undefined), the viability is 78% (inactive) in experiment [1]; 114% (inactive) in experiment [2]; 102% (inactive) in experiment [3]; 111% in experiment [4] (setting [7]); 102% in experiment [4] (setting [8]). The differential viability (reversal) in experiment [4] (H69AR cells + 2 uM doxorubicin) was -9.38% (inactive). The inhibition is -6.99% (inactive) in experiment [5] and -0.18% (inactive) in experiment [6].

Turning to `CCOC(=O)c1[nH]c2ccc(C)cc2c1NC(=O)CN1CCCCC1`, the viability in experiment [1] was 107% (inactive); in experiment [2], 106% (inactive); in experiment [3], 87.8% (inactive); in experiment [4] (setting [7]) it was 87.1%; in experiment [4] (setting [8]) it was 87.8%. Besides, in experiment [4] (H69AR cells + 2 uM doxorubicin), the differential viability (reversal) is 0.72% (inactive). Also, the inhibition in experiment [5] was -5.73% (inactive); in experiment [6], -3.09% (inactive).

As for `NC(=O)c1c(NC(=O)Cc2cccs2)sc2c1CCC2`, the viability in experiment [1] is 103% (inactive); in experiment [2] it was 97.3% (inactive); in experiment [3], 94.3% (inactive); in experiment [4] (setting [7]), 91.3%; in experiment [4] (setting [8]) it was 94.3%. Further, in experiment [4] (H69AR cells + 2 uM doxorubicin), the differential viability (reversal) was 3.05% (inactive). For the same compound, the inhibition in experiment [5] is -0.27% (inactive); in experiment [6], -6.94% (inactive).

For the compound `COC(=O)c1ccc(C2C(C#N)=C(N)Oc3cc(C)n(C)c(=O)c32)cc1` (centres undefined), the viability in experiment [1] was 104% (inactive); in experiment [2], 95.5% (inactive); in experiment [3], 97.8% (inactive); in experiment [4] (setting [7]), 95.4%; in experiment [4] (setting [8]) it was 97.8%. Moreover, in experiment [4] (H69AR cells + 2 uM doxorubicin), the differential viability (reversal) was 2.3% (inactive). For the same compound, the inhibition is -0.82% (inactive) in experiment [5] and -3.23% (inactive) in experiment [6].
